In brackets after ≈: the same amount, converted by molar mass. Activity calls are given as the source filed them. The calls are words filed in the database; no cut-off is given here.
Legend:
[1] = system: Acinetobacter johnsonii; experiment: Antibacterial activity against Acinetobacter johnsonii ATCC 17909 at 2 mg/ml after 24 hrs by agar diffusion test; assay type: functional
Method in brief: (§1)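 Agar diffusion: wells in agar filled with […] DMSO solution of compound at various concentrations; diameter of clear zone around application point measured. Bacteria grown 24 h at 37 °C on nutrient agar. Compounds first screened at 50 mg/ml; those active then tested at lower concentrations. Bracketed value = lowest concentration (mg/ml) giving zone >11 mm, reported only if activity retained at ≤1.25 mg/ml.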

[2] = system: Penicillium chrysogenum; experiment: Antifungal activity against Penicillium chrysogenum CECT 2802 at 2 mg/ml after 72 hrs by agar diffusion test; assay type: functional, organism-based
Method in brief: (§2)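 Agar diffusion: yeasts grown on yeast peptone dextrose agar and fungi on potato dextrose agar. Wells are filled with […] of compound solution in DMSO at various concentrations, and the clear-zone diameter is measured. Bracketed values give the lowest concentration (mg/ml) that produces a zone >11 mm. A first screen is run at 50 mg/ml.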

[3] = system: Micrococcus luteus; experiment: Antibacterial activity against Sarcina lutea ATCC 9341 at 2 mg/ml after 24 hrs by agar diffusion test; assay type: functional, organism-based; method in brief: as §1
[4] = system: Escherichia coli; experiment: Antibacterial activity against Escherichia coli ATCC 8739 at 50 mg/ml after 24 hrs by agar diffusion test; assay type: functional; settings: ATCC 8739, 24 h, read-out: DIZ; method in brief: as §1
[5] = system: Saccharomyces cerevisiae; experiment: Antifungal activity against Saccharomyces cerevisiae ATCC 9763 at 2 mg/ml after 72 hrs by agar diffusion test; assay type: functional, organism-based; method in brief: as §2
[6] = system: Bacillus mycoides; experiment: Antibacterial activity against Bacillus mycoides DSMZ 274 at 50 mg/ml after 24 hrs by agar diffusion test; assay type: functional; settings: DSMZ 274, 24 h, read-out: DIZ; method in brief: as §1
[7] = system: Acinetobacter johnsonii; experiment: Antibacterial activity against Acinetobacter johnsonii ATCC 17909 at 50 mg/ml after 24 hrs by agar diffusion test; assay type: functional; settings: ATCC 17909, 24 h, read-out: DIZ; method in brief: as §1
[8] = system: Bacillus mycoides; experiment: Antibacterial activity against Bacillus mycoides DSMZ 274 assessed as concentration required to produce >11 mm of zone of inhibition after 24 hrs by agar diffusion test; assay type: functional; method in brief: as §1
[9] = system: Mycobacterium tuberculosis; experiment: Antimycobacterial activity against Mycobacterium tuberculosis H37Rv after 45 days; assay type: functional
Method in brief: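 Canetti proportion method. Compound in DMSO is added to Löwenstein–Jensen egg medium before coagulation (30 min, 85 °C), tested at three levels plus a lower one where needed. Tubes are inoculated with H37Rv at 10⁵ cells/ml and incubated 45 days at 37 °C. Colony counts versus drug-free control give percentage inhibition.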

[10] = system: Escherichia coli; experiment: Antibacterial activity against Escherichia coli ATCC 8739 assessed as concentration required to produce >11 mm of zone of inhibition after 24 hrs by agar diffusion test; assay type: functional; method in brief: as §1
[11] = system: Acinetobacter johnsonii; experiment: Antibacterial activity against Acinetobacter johnsonii ATCC 17909 assessed as concentration required to produce >11 mm of zone of inhibition after 24 hrs by agar diffusion test; assay type: functional; method in brief: as §1
[12] = system: Bacillus cereus; experiment: Antibacterial activity against Bacillus cereus ATCC 11778 assessed as concentration required to produce >11 mm of zone of inhibition after 24 hrs by agar diffusion test; assay type: functional; method in brief: as §1
[13] = system: Staphylococcus aureus; experiment: Antibacterial activity against Staphylococcus aureus NRRL B 313 at 50 mg/ml after 24 hrs by agar diffusion test; assay type: functional; settings: NRRL B 313, 24 h, read-out: DIZ
Method in brief: (§3)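 Agar diffusion: bacteria grown 24 h at 37 °C on nutrient agar. Wells in the agar are filled with […] of compound solution in DMSO at various concentrations. The diameter of the clear zone around the application point is measured. Bracketed values give the lowest concentration (mg/ml) that produces a zone >11 mm. A first screen is run at 50 mg/ml.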

[14] = system: Staphylococcus aureus; experiment: Antibacterial activity against Staphylococcus aureus NRRL B 313 assessed as concentration required to produce >11 mm of zone of inhibition after 24 hrs by agar diffusion test; assay type: functional; method in brief: as §3
[15] = system: Priestia megaterium; experiment: Antibacterial activity against Bacillus megaterium NRRL 1353895 assessed as concentration required to produce >11 mm of zone of inhibition after 24 hrs by agar diffusion test; assay type: functional; method in brief: as §1
[16] = system: Bacillus; experiment: Antibacterial activity against Bacillus idosus B 241 at 50 mg/ml after 24 hrs by agar diffusion test; assay type: functional; settings: B 241, 24 h, read-out: DIZ; method in brief: as §1
[17] = system: Candida tropicalis; experiment: Antifungal activity against Candida tropicalis ATCC 20336 at 2 mg/ml after 72 hrs by agar diffusion test; assay type: functional, organism-based; method in brief: as §2
[18] = system: Saccharomyces cerevisiae; experiment: Antifungal activity against Saccharomyces cerevisiae ATCC 9763 at 50 mg/ml after 72 hrs by agar diffusion test; assay type: functional; settings: ATCC 9763, 72 h, read-out: DIZ; method in brief: as §2
[19] = system: Escherichia coli; experiment: Antibacterial activity against Escherichia coli ATCC 8739 at 2 mg/ml after 24 hrs by agar diffusion test; assay type: functional, organism-based; method in brief: as §1
[20] = system: Bacillus subtilis; experiment: Antibacterial activity against Bacillus subtilis ATCC 6633 at 50 mg/ml after 24 hrs by agar diffusion test; assay type: functional; settings: ATCC 6633, 24 h, read-out: DIZ; method in brief: as §1
[21] = system: Bacillus mycoides; experiment: Antibacterial activity against Bacillus mycoides DSMZ 274 at 2 mg/ml after 24 hrs by agar diffusion test; assay type: functional, organism-based; method in brief: as §1
[22] = system: Saccharomyces cerevisiae; experiment: Antifungal activity against Saccharomyces cerevisiae ATCC 9763 assessed as concentration required to produce >11 mm of zone of inhibition after 72 hrs by agar diffusion test; assay type: functional; method in brief: as §2
[23] = system: Bacillus; experiment: Antibacterial activity against Bacillus idosus B 241 at 2 mg/ml after 24 hrs by agar diffusion test; assay type: functional, organism-based; method in brief: as §1
[24] = system: Candida tropicalis; experiment: Antifungal activity against Candida tropicalis ATCC 20336 assessed as concentration required to produce >11 mm of zone of inhibition after 72 hrs by agar diffusion test; assay type: functional; method in brief: as §2
[25] = system: Priestia megaterium; experiment: Antibacterial activity against Bacillus megaterium NRRL 1353895 at 50 mg/ml after 24 hrs by agar diffusion test; assay type: functional; settings: NRRL 1353895, 24 h, read-out: DIZ; method in brief: as §1
[26] = system: Bacillus subtilis; experiment: Antibacterial activity against Bacillus subtilis ATCC 6633 at 2 mg/ml after 24 hrs by agar diffusion test; assay type: functional, organism-based; method in brief: as §1
[27] = system: Bacillus cereus; experiment: Antibacterial activity against Bacillus cereus ATCC 11778 at 50 mg/ml after 24 hrs by agar diffusion test; assay type: functional; settings: ATCC 11778, 24 h, read-out: DIZ; method in brief: as §1
[28] = system: Bacillus; experiment: Antibacterial activity against Bacillus idosus B 241 assessed as concentration required to produce >11 mm of zone of inhibition after 24 hrs by agar diffusion test; assay type: functional; method in brief: as §1
[29] = system: Micrococcus luteus; experiment: Antibacterial activity against Micrococcus luteus ATCC 9631 at 50 mg/ml after 24 hrs by agar diffusion test; assay type: functional; settings: ATCC 9631, 24 h, read-out: DIZ; method in brief: as §1
[30] = system: Micrococcus luteus; experiment: Antibacterial activity against Micrococcus luteus ATCC 9631 at 2 mg/ml after 24 hrs by agar diffusion test; assay type: functional, organism-based; method in brief: as §1
[31] = system: Candida tropicalis; experiment: Antifungal activity against Candida tropicalis ATCC 20336 at 50 mg/ml after 72 hrs by agar diffusion test; assay type: functional; settings: ATCC 20336, 72 h, read-out: DIZ; method in brief: as §2
[32] = system: Micrococcus luteus; experiment: Antibacterial activity against Sarcina lutea ATCC 9341 at 50 mg/ml after 24 hrs by agar diffusion test; assay type: functional; settings: ATCC 9341, 24 h, read-out: DIZ; method in brief: as §3
[33] = system: Bacillus cereus; experiment: Antibacterial activity against Bacillus cereus ATCC 11778 at 2 mg/ml after 24 hrs by agar diffusion test; assay type: functional, organism-based; method in brief: as §1
[34] = system: Penicillium chrysogenum; experiment: Antifungal activity against Penicillium chrysogenum CECT 2802 at 50 mg/ml after 72 hrs by agar diffusion test; assay type: functional; settings: CECT 2802, 72 h, read-out: DIZ; method in brief: as §2
[35] = system: Priestia megaterium; experiment: Antibacterial activity against Bacillus megaterium NRRL 1353895 at 2 mg/ml after 24 hrs by agar diffusion test; assay type: functional, organism-based; method in brief: as §1
[36] = system: Bacillus subtilis; experiment: Antibacterial activity against Bacillus subtilis ATCC 6633 assessed as concentration required to produce >11 mm of zone of inhibition after 24 hrs by agar diffusion test; assay type: functional; method in brief: as §1
[37] = system: Staphylococcus aureus; experiment: Antibacterial activity against Staphylococcus aureus NRRL B 313 at 2 mg/ml after 24 hrs by agar diffusion test; assay type: functional, organism-based; method in brief: as §3
[38] = system: Penicillium chrysogenum; experiment: Antifungal activity against Penicillium chrysogenum CECT 2802 assessed as concentration required to produce >11 mm of zone of inhibition after 72 hrs by agar diffusion test; assay type: functional; method in brief: as §2
[39] = system: Micrococcus luteus; experiment: Antibacterial activity against Micrococcus luteus ATCC 9631 assessed as concentration required to produce >11 mm of zone of inhibition after 24 hrs by agar diffusion test; assay type: functional; method in brief: as §1
[40] = system: Micrococcus luteus; experiment: Antibacterial activity against Sarcina lutea ATCC 9341 assessed as concentration required to produce >11 mm of zone of inhibition after 24 hrs by agar diffusion test; assay type: functional; method in brief: as §1

| Compound | diameter of the inhibition zone (DIZ) [1] | diameter of the inhibition zone (DIZ) [2] | diameter of the inhibition zone (DIZ) [3] | zone of inhibition at 50000 µg/mL [4] | diameter of the inhibition zone (DIZ) [5] | zone of inhibition at 50000 µg/mL [6] | zone of inhibition at 50000 µg/mL [7] | Activity [8] | MIC [9] | Activity [10] | Activity [11] | Activity [12] | zone of inhibition at 50000 µg/mL [13] | Activity [14] | Activity [15] | zone of inhibition at 50000 µg/mL [16] | diameter of the inhibition zone (DIZ) [17] | zone of inhibition at 50000 µg/mL [18] | diameter of the inhibition zone (DIZ) [19] | zone of inhibition at 50000 µg/mL [20] | other results |
| --- | --- | --- | --- | --- | --- | --- | --- | --- | --- | --- | --- | --- | --- | --- | --- | --- | --- | --- | --- | --- | --- |
| CC[C@H](CO)NCc1ccc2c(c1)Cc1ccccc1-2 | inactive | inactive | inactive | 16 mm | inactive | 20 mm | 17 mm | 1.25 mg/mL | 18.7 µM (≈ 5.01 µg/mL) | 1.25 mg/mL | 1.25 mg/mL | 1.25 mg/mL | 17 mm | 1.25 mg/mL | 1.25 mg/mL | 17 mm | inactive | 20 mm | inactive | 18 mm | diameter of the inhibition zone (DIZ) [21]: inactive; Activity [22]: 1.25 mg/mL; diameter of the inhibition zone (DIZ) [23]: inactive; Activity [24]: 0.06 mg/mL; zone of inhibition at 50000 µg/mL [25]: 16 mm; diameter of the inhibition zone (DIZ) [26]: inactive; zone of inhibition at 50000 µg/mL [27]: 16 mm; Activity [28]: 0.6 mg/mL; zone of inhibition at 50000 µg/mL [29]: 16 mm; diameter of the inhibition zone (DIZ) [30]: inactive; zone of inhibition at 50000 µg/mL [31]: 21 mm; zone of inhibition at 50000 µg/mL [32]: 18 mm; diameter of the inhibition zone (DIZ) [33]: inactive; zone of inhibition at 50000 µg/mL [34]: 30 mm; diameter of the inhibition zone (DIZ) [35]: inactive; Activity [36]: 1.25 mg/mL; diameter of the inhibition zone (DIZ) [37]: inactive |
| CC[C@H](COC(C)=O)N1C(=O)C=CC1=O | inactive | inactive | inactive | 29 mm | inactive | 38 mm | 39 mm | 0.06 mg/mL | 23.7 µM (≈ 5 µg/mL) | 1.25 mg/mL | 0.06 mg/mL | 0.0125 mg/mL | > 40 mm | 0.06 mg/mL | 0.06 mg/mL | 35 mm | inactive | > 40 mm | inactive | 40 mm | Activity [38]: 0.0125 mg/mL; diameter of the inhibition zone (DIZ) [21]: inactive; Activity [22]: 0.006 mg/mL; diameter of the inhibition zone (DIZ) [23]: inactive; Activity [24]: 0.006 mg/mL; zone of inhibition at 50000 µg/mL [25]: 40 mm; diameter of the inhibition zone (DIZ) [26]: inactive; Activity [39]: 0.3 mg/mL; zone of inhibition at 50000 µg/mL [27]: 40 mm; Activity [28]: 0.06 mg/mL; Activity [40]: 0.06 mg/mL; zone of inhibition at 50000 µg/mL [29]: 38 mm; diameter of the inhibition zone (DIZ) [30]: inactive; zone of inhibition at 50000 µg/mL [31]: > 40 mm; zone of inhibition at 50000 µg/mL [32]: 38 mm; diameter of the inhibition zone (DIZ) [33]: inactive; zone of inhibition at 50000 µg/mL [34]: > 40 mm; diameter of the inhibition zone (DIZ) [35]: inactive; Activity [36]: 0.06 mg/mL; diameter of the inhibition zone (DIZ) [37]: inactive |

Source: ChEMBL document CHEMBL1932986, “Synthesis and in vitro antimycobacterial activity of compounds derived from (R)- and (S)-2-amino-1-butanol - The crucial role of the configuration” (Eur J Med Chem, 2012)
